According to ChEMBL document CHEMBL1154883, “Synthesis of highly functionalized barbituric acids and study of their interactions with p-glycoprotein and Mg2+--potential candidates for multi drug resistance modulation” (Eur J Med Chem, 2010):

What was measured:
[1] = system: DC3F/ADR; assay: Binding affinity to p-glycoprotein in chinese hamster DC3F/ADR cells assessed as increase in basal activity at 5 uM after 30 mins by spectrophotometric method relative to control; format: cell-based; conditions: Cricetulus griseus
Summary of the method: (§1)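 P-gp membrane vesicles from resistant DC-3F/ADX cells; basal MgATP hydrolysis tracked by PK/LDH-coupled NADH depletion (PEP, NADH) at 340 nm, with non-specific ATPase inhibitor in basal wells. Plate preincubated 30 min at 37 °C; vesicles 5 min, compound 5 min, then MgATP 20 min at 37 °C; read, re-read after 20 min. Triplicate; ≥30% basal change taken as interaction.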

[2] = system: DC3F/ADR; assay: Binding affinity to p-glycoprotein in chinese hamster DC3F/ADR cells assessed as increase in basal activity at 0.05 uM after 30 mins by spectrophotometric method relative to control; format: cell-based; conditions: Cricetulus griseus; summary of the method: as §1
[3] = Binding affinity to Mg2+ ion in HEPES buffer at pH 7.2; format: physicochemical
[4] = system: DC3F/ADR; assay: Binding affinity to p-glycoprotein in chinese hamster DC3F/ADR cells assessed as increase in basal activity at 0.5 uM after 30 mins by spectrophotometric method relative to control; format: cell-based; conditions: Cricetulus griseus; summary of the method: as §1

SMILES | Activity [1] [%] | Activity [2] [%] | Ka [3] | Activity [4] [%]
CN1C(=O)C(=CNc2ccccc2[N+](=O)[O-])C(=O)N(C)C1=O | 141 | 51 | 1.4 ×10⁵ /M | 99
CN1C(=O)C(=C(Nc2ccccc2N)c2ccccc2)C(=O)N(C)C1=O | 135 | 42 | 2.41 ×10⁴ /M | 144
CN1C(=O)C(=CNc2ccccc2C(=O)O)C(=O)N(C)C1=O | 100 | 35 | 3.6 ×10⁶ /M | 83
CN1C(=O)C(=CNc2ccccc2N)C(=O)N(C)C1=O | 166 | 33 | 7.06 ×10⁵ /M | 102
CN1C(=O)C(=CNNc2ccccc2)C(=O)N(C)C1=O | 168 | 57 | 1.53 ×10⁷ /M | 97
CN1C(=O)C(=C(/C=C/c2ccccc2)NNC(/C=C/c2ccccc2)=C2C(=O)N(C)C(=O)N(C)C2=O)C(=O)N(C)C1=O | 200 | 33 | 4.82 ×10⁵ /M | 69
CN1C(=O)C(=CNc2cc(C(=O)O)ccc2C(=O)O)C(=O)N(C)C1=O | 146 | 57 | 7.46 ×10⁵ /M | 80
CN1C(=O)C(=CNCCNC=C2C(=O)N(C)C(=O)N(C)C2=O)C(=O)N(C)C1=O | 134 | 66 | 8.68 ×10⁵ /M | 71
CN1C(=O)C(=CNc2ccccc2O)C(=O)N(C)C1=O | 95 | 42 | 5.76 ×10⁵ /M | 114
COc1ccccc1NC=C1C(=O)N(C)C(=O)N(C)C1=O | 123 | 53 | 5.79 ×10⁵ /M | 95
CN1C(=O)C(=CNCc2ccccn2)C(=O)N(C)C1=O | 98 | 63 | 3.2 ×10⁵ /M | 75
CN1C(=O)C(=CNc2cccc(N)n2)C(=O)N(C)C1=O | 92 | 44 | 2.57 ×10⁵ /M | 81
CN1C(=O)C(=C(/C=C/c2ccccc2)Nc2ccccc2N)C(=O)N(C)C1=O | 133 | 44 | 2.7 ×10⁴ /M | 112
CN1C(=O)C(=C(NNC(=C2C(=O)N(C)C(=O)N(C)C2=O)c2ccccc2)c2ccccc2)C(=O)N(C)C1=O | 166 | 66 | 1.11 ×10⁶ /M | 100
CN1C(=O)C(=C(/C=C/c2ccccc2)NCCNC(/C=C/c2ccccc2)=C2C(=O)N(C)C(=O)N(C)C2=O)C(=O)N(C)C1=O | 66 | 100 | 5.84 ×10⁵ /M | 166
